Experimental data taken from paper PMC6402543 (Nature, 2018).
Values after ≈ are worked out from the molar mass of the structure shown. Where two headings read alike, the source gives them in different places.

Tests used:
[1] = system: L. donovani promastigotes (LdBOB); assay: Promastigote drug sensitivity assay; assay type: cell-based, Leishmania donovani; conditions: for EC50: Leishmania donovani
[2] = Non-GLP preclinical assessment of cardiovascular effects and genotoxicity
Stability in microsomes [3] = assay type: in vitro ADME; conditions: Human; 0.5 μM
Summary of the method: (§1)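 Liver microsomes of each stated species were incubated with test compound at 0.5 µM. Intrinsic clearance (Cli) is reported in mL/min/g tissue.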

Stability in hepatocytes [4] = assay type: in vitro ADME; conditions: Human; 0.5 μM
Summary of the method: (§2)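 Test compound was incubated with hepatocytes of the stated species at 0.5 µM. The read-out is intrinsic clearance (Cli), expressed as mL/min/g tissue.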

Stability in microsomes [5] = assay type: in vitro ADME, dog (beagle); conditions: Dog; 0.5 μM
Summary of the method: as §1

Stability in microsomes [6] = assay type: in vitro ADME, mouse (CD1); conditions: Mouse; 0.5 μM
Summary of the method: as §1

Stability in hepatocytes [7] = assay type: in vitro ADME, rat (Sprague Dawley); conditions: Rat; 0.5 μM
Summary of the method: as §2

[8] = Solubility in simulated physiological media; assay type: physicochemical; conditions: fed simulated intestinal fluid (FeSSIF), pH 6.5
Stability in hepatocytes [9] = assay type: in vitro ADME, dog (beagle); conditions: Dog; 0.5 μM
Summary of the method: as §2

Stability in hepatocytes [10] = assay type: in vitro ADME, mouse (CD1); conditions: Mouse; 0.5 μM
Summary of the method: as §2

[11] = system: L. donovani promastigotes (LdBOB); assay: Cell cycle analysis; assay type: cell-based, Leishmania donovani; conditions: 5x EC50 for 8 h
Mouse pharmacokinetics = assay type: in vivo, Mouse (male, CD1); conditions: for F% based on AUC(0-inf): mouse
[12] = system: L. donovani intramacrophage amastigotes (INMAC); assay: Intra macrophage drug sensitivity assay; assay type: cell-based, Leishmania donovani; conditions: 5 RES clone 1 vs WT intramacrophage amastigotes
Stability in microsomes [13] = assay type: in vitro ADME, rat (Sprague Dawley); conditions: Rat; 0.5 μM
Summary of the method: as §1

[14] = system: L. donovani axenic amastigotes; assay: Cidal axenic amastigote assay; assay type: cell-based; conditions: Leishmania donovani, read-out: Cidal axenic EC50
[15] = system: L. donovani axenic amastigotes; assay: Rate-of-kill of axenic amastigotes; assay type: cell-based, Leishmania donovani
[16] = system: L. donovani amastigotes (LV9); assay: In vivo efficacy, mouse model of VL; design: species or system Leishmania donovani; conditions: 25 mg/kg bid, 10 days, oral
Summary of the method: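 Each treatment arm used 5 mice. Regimens were dosed once daily (uid) or twice daily (bid) for 5 or 10 days, and bid dosing for 10 days was run over a dose range. Parasite burden was scored as Leishman Donovan Units: amastigotes per 500 nucleated cells multiplied by organ weight in g. Read-out was reduction in parasite load.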

Rat pharmacokinetics = assay type: in vivo, Rat (male, SD)
THP-1 cells = assay: THP-1 host cell toxicity in the intra-macrophage assay; assay type: cell-based; conditions: Homo sapiens, THP-1, read-out: THP-1 EC50
[17] = system: L. donovani clinical isolates (LV9, SUKA 001, BHU1, DD8); assay type: cell-based, Leishmania donovani
[18] = Rat 7-day repeat dose oral toxicology; assay type: in vivo, rat (male Wistar Han); conditions: all doses tested
[19] = system: L. donovani amastigotes (LV9); conditions: uid; cited from earlier work
[20] = male, CD1, mouse, whole blood, iv, 1 mg/kg
[21] = male, CD1, mouse, whole blood, po, 10 mg/kg
[22] = male, CD1, mouse, whole blood, po, 100 mg/kg
[23] = male, CD1, mouse, whole blood, po, 300 mg/kg
[24] = male, Sprague Dawley, whole blood, iv, 1 mg/kg
[25] = male, Sprague Dawley, whole blood, po, 10 mg/kg
[26] = male, Sprague Dawley, whole blood, po, 100 mg/kg
[27] = male, Sprague Dawley, whole blood, po, 300 mg/kg

C[C@H]1CN(c2n[nH]c3nc(N[C@H]4CC[C@H](NS(=O)(=O)CCC(F)(F)F)CC4)ncc23)CCO1 [Compound 7]
Fold ([1]; 4-resistant clone 1, fold resistance vs wild type): 20
Fold ([1]; 4-resistant clone 2, fold resistance vs wild type): 24
Fold ([1]; 4-resistant clone 3, fold resistance vs wild type): 48
Fold ([1]; 5-resistant clone 1, fold resistance vs wild type): 41
Fold ([1]; 5-resistant clone 2, fold resistance vs wild type): 35
Fold ([1]; 5-resistant clone 3, fold resistance vs wild type): 22
EC50 relative to WT ([1]; CRK12MUT and CYC9 co-overexpressing): ~ 6 fold
EC50 relative to WT ([1]; CRK12MUT overexpressing): ~ 3.4 fold
EC50 relative to WT ([1]; CRK12WT and CYC9 co-overexpressing): ~ 3 fold
EC50 ([1]; read-out: pEC50 (SD), 4-resistant clone 1 promastigotes (converted)): 1.58 µM
EC50 ([1]; read-out: pEC50 (SD), 4-resistant clone 2 promastigotes (converted)): 2 µM
EC50 ([1]; read-out: pEC50 (SD), 4-resistant clone 3 promastigotes (converted)): 3.98 µM
EC50 ([1]; read-out: pEC50 (SD), 5-resistant clone 1 promastigotes (converted)): 3.16 µM
EC50 ([1]; read-out: pEC50 (SD), 5-resistant clone 2 promastigotes (converted)): 3.16 µM
EC50 ([1]; read-out: pEC50 (SD), 5-resistant clone 3 promastigotes (converted)): 2 µM
EC50 ([1]; read-out: pEC50 (SD), Wild type (Age-matched) promastigotes (converted)): 0.0501 µM
EC50 ([1]; read-out: pEC50 (SD), Wild type (Start clone) promastigotes (converted)): 0.0794 µM
Fold ([1]; Wild type (Age-matched) promastigotes, fold vs wild type): 1
Fold ([1]; Wild type (Start clone) promastigotes, fold vs wild type): 1
Cardiovascular effects and genotoxicity [2]: did not reveal any issues that would prevent further development
Microsomes Cli (Stability in microsomes [3]): 0.71 mL/min/g tissue
Hepatocytes Cli (Stability in hepatocytes [4]): 0.5 mL/min/g tissue
Microsomes Cli (Stability in microsomes [5]): <0.4 mL/min/g tissue
Microsomes Cli (Stability in microsomes [6]): 0.52 mL/min/g tissue
Hepatocytes Cli (Stability in hepatocytes [7]): 0.77 mL/min/g tissue
solubility at 4 h [8]: 25 µg/mL (≈ 50.9 µM)
Hepatocytes Cli (Stability in hepatocytes [9]): 0.31 mL/min/g tissue
Hepatocytes Cli (Stability in hepatocytes [10]): 0.84 mL/min/g tissue
Effect on cell-cycle progression [11]: accumulation of cells in G1 and in G2/M and a decrease in the proportion of cells in S phase
AUC(0-inf) (Mouse pharmacokinetics; [20]): 104 ± 26 ng·h/mL
Vd (Mouse pharmacokinetics; [20]): 4 ± 0.5 L/kg
clearance (Mouse pharmacokinetics; [20]): 169 ± 50 mL/min/kg
half-life (Mouse pharmacokinetics; [20]): 0.3 ± 0.04 h
AUC(0-inf) (Mouse pharmacokinetics; [21]): 1460 ± 362 ng·h/mL
Cmax (Mouse pharmacokinetics; [21]): 561 ± 148 ng/mL
Tmax (Mouse pharmacokinetics; [21]): 2 h
AUC(0-inf) (Mouse pharmacokinetics; [22]): 39400 ± 23800 ng·h/mL
Cmax (Mouse pharmacokinetics; [22]): 8810 ± 1970 ng/mL
Tmax (Mouse pharmacokinetics; [22]): 3 h
AUC(0-inf) (Mouse pharmacokinetics; [23]): 66200 ng·h/mL
Cmax (Mouse pharmacokinetics; [23]): 11400 ± 4210 ng/mL
Tmax (Mouse pharmacokinetics; [23]): 5 h
F% based on AUC(0-inf) (Mouse pharmacokinetics; oral 10 mg/kg): >100%
F% based on AUC(0-inf) (Mouse pharmacokinetics; oral 100 mg/kg): >100%
F% based on AUC(0-inf) (Mouse pharmacokinetics; oral 300 mg/kg): >100%
Fold difference [12]: 5
Microsomes Cli (Stability in microsomes [13]): <0.5 mL/min/g tissue
EC50 [14]: 0.1 µM
Time at which compound was cytocidal ([15]; 0.2 μM): 96 h
Time at which compound was cytocidal ([15]; 1.8 μM): 48 h
Reduction in parasite load [16]: 99%
AUC(0-inf) (Rat pharmacokinetics; [24]): 1510 ± 782 ng·h/mL
Vd (Rat pharmacokinetics; [24]): 0.4 ± 0.1 L/kg
clearance (Rat pharmacokinetics; [24]): 14 ± 9 mL/min/kg
half-life (Rat pharmacokinetics; [24]): 0.4 ± 0.2 h
AUC(0-inf) (Rat pharmacokinetics; [25]): 6480 ± 2490 ng·h/mL
Cmax (Rat pharmacokinetics; [25]): 1040 ± 261 ng/mL
Tmax (Rat pharmacokinetics; [25]): 2 h
AUC(0-inf) (Rat pharmacokinetics; [26]): 61200 ± 23600 ng·h/mL
Cmax (Rat pharmacokinetics; [26]): 8470 ± 3750 ng/mL
Tmax (Rat pharmacokinetics; [26]): 7.3 h
AUC(0-inf) (Rat pharmacokinetics; [27]): 136000 ± 24800 ng·h/mL
Cmax (Rat pharmacokinetics; [27]): 14800 ± 2680 ng/mL
Tmax (Rat pharmacokinetics; [27]): 7.3 h
F% based on AUC(0-inf) (Rat pharmacokinetics; oral 10 mg/kg): 46 ±18%
F% based on AUC(0-inf) (Rat pharmacokinetics; oral 100 mg/kg): 40 ± 15%
F% based on AUC(0-inf) (Rat pharmacokinetics; oral 300 mg/kg): 51 ± 22%
EC50 (THP-1 cells): > 50 µM
Variation in potency against a panel of Leishmania clinical-derived lines [17]: less than 10 fold
Adverse effects (clinical chemistry and histopathology) [18]: no significant adverse effects

CCCCCCCCCCCCCCCCOP(=O)([O-])OCC[N+](C)(C)C [miltefosine]
ED90 in a mouse model [19]: 27 mg/kg
